Activity calls are given as the source filed them. No cut-off for these calls is given here.
How the values were obtained:
[1] = molecular target: T1, Histone-lysine N-methyltransferase SETD7 (Homo sapiens, UniProt Q8WTS6); assay: Inhibition of SET7 (unknown origin)
T1 sequence (Q8WTS6 whole entry): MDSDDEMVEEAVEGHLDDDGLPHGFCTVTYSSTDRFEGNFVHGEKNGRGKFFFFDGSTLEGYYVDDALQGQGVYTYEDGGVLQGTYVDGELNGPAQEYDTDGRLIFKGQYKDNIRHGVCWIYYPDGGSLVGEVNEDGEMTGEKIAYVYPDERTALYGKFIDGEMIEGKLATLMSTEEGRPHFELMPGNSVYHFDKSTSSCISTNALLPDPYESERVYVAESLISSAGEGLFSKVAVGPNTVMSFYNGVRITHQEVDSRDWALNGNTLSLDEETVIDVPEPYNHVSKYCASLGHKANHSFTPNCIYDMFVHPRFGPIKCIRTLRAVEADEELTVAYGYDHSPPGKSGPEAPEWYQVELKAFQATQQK
Procedure, shortened: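 AlphaLISA: purified SET7 in modified Tris buffer 15 min at room temperature, compounds added in DMSO, then substrate solution added for 60 min. Acceptor and donor beads incubated 60 min at room temperature in the dark, then Alpha-mode read. Inhibition % = (Max−Signal)/(Max−Min)×100; low control received assay buffer instead of enzyme.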

[2] = molecular target: T1, Histone-lysine N-methyltransferase SETD7; assay: Competitive inhibition of SET7 (unknown origin) after 60 mins by AlphaLISA method in presence of SAM
[3] = molecular target: DNA (cytosine-5)-methyltransferase 1 (Homo sapiens) (UniProt P26358); assay: Inhibition of DNMT1 (unknown origin) using poly(dI-DC) as substrate at 100 uM preincubated for 15 mins followed by substrate and [3H]SAM addition measured after 120 mins by microbeta counting analysis relative to control
Procedure, shortened: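 Radioactive methylation assay in modified Tris buffer with poly(dI-dC) substrate. Enzyme held 15 min at room temperature, then substrate and [3H]-SAM added. Reaction run 120 min at 37 °C, then moved to 0.5% PEI-pretreated filter plates, washed with water under vacuum and counted. Maximum = enzyme plus substrate; minimum = substrate only.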

[4] = molecular target: Histone-lysine N-methyltransferase EZH2 (Homo sapiens) (UniProt Q15910); assay: Inhibition of EZH2 (unknown origin) using H3K27me peptide as substrate at 100 uM preincubated for 15 mins followed by substrate/[3H]SAM addition by liquid scintillation counting analysis relative to control
Procedure, shortened: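 Enzyme in modified Tris buffer, 15 min at room temperature, then H3K27me peptide plus [3H]-SAM added to start. Stopped with cold SAM (final 0.5 mM), transferred to FlashPlate for at least 1 h at room temperature, washed with water/0.1% Tween-20, then scintillation counting.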

[5] = molecular target: Histone-lysine N-methyltransferase, H3 lysine-36 specific (Homo sapiens) (UniProt Q96L73); assay: Inhibition of NSD1 (unknown origin) at 100 uM preincubated for 15 mins followed by substrate/[3H]-SAM addition measured after 4 hrs by liquid scintillation counting analysis relative to control
Procedure, shortened: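 Enzyme in modified Tris buffer, 15 min at room temperature, then substrate and [3H]-SAM added. After 4 h, cold SAM stop, transfer to PEI-pretreated GF/B filter plate, water washes under vacuum, then scintillation counting.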

[6] = molecular target: T2, N-lysine methyltransferase KMT5A (Homo sapiens) (UniProt Q9NQR1); assay: Inhibition of SETD8 (unknown origin) at 100 uM preincubated for 15 mins measured after 120 mins by microbeta counting analysis in presence of [3H]-SAM relative to control
T2 sequence (whole entry): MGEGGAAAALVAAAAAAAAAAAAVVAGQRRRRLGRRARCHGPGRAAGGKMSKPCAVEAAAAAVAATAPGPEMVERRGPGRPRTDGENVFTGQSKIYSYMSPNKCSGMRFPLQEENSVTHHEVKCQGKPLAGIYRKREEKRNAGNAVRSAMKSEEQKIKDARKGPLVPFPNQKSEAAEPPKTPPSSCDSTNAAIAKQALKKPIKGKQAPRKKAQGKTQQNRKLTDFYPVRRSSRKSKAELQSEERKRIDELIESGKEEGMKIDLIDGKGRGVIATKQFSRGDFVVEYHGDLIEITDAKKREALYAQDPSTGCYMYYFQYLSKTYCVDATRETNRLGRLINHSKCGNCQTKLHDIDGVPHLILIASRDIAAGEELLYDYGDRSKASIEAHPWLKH
Procedure, shortened: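 Compounds added in DMSO and enzyme held 15 min at room temperature in modified Tris buffer. Reaction started with peptide plus [3H]-SAM and stopped with cold SAM after 120 min. Transferred to streptavidin FlashPlate for at least 60 min, washed with water/0.1% Tween-20, then counted.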

[7] = molecular target: T3, Histone-lysine N-methyltransferase EHMT2 (Homo sapiens) (UniProt Q96KQ7); assay: Inhibition of G9a (unknown origin) at 100 uM preincubated for 15 mins followed by substrate addition measured after 60 mins by AlphaLISA method relative to control
T3 sequence (whole entry): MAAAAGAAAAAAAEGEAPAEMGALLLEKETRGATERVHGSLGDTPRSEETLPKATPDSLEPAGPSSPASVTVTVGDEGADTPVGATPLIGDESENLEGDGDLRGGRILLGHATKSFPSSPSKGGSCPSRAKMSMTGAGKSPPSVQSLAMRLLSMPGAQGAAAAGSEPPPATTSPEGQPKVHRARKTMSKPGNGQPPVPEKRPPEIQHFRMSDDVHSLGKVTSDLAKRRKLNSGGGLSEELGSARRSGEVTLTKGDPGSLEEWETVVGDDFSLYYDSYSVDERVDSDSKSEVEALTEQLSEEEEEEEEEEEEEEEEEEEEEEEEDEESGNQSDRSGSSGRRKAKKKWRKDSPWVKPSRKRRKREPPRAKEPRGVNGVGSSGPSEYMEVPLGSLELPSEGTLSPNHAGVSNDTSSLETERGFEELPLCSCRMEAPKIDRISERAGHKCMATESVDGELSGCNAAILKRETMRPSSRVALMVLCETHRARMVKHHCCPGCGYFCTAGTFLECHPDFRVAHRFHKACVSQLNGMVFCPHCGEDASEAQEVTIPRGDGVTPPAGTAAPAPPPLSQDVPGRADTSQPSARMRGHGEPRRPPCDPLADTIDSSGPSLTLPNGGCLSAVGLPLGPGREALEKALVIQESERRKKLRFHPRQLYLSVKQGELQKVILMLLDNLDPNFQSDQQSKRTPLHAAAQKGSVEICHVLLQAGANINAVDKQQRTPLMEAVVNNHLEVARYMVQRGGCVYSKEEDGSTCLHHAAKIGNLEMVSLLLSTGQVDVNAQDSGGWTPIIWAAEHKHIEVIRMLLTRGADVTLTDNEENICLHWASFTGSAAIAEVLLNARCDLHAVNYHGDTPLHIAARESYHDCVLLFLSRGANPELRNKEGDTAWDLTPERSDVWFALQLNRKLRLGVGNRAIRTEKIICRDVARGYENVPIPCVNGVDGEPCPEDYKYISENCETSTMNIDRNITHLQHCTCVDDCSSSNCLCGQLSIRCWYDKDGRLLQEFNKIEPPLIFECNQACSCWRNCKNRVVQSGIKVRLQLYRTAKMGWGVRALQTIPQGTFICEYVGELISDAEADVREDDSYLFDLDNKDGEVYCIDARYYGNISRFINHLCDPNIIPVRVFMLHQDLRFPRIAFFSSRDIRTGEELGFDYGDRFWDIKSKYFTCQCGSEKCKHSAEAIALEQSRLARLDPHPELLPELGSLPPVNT
Procedure, shortened: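 AlphaLISA in modified Tris buffer: compounds (DMSO) with enzyme 15 min at room temperature, then substrate mix added for 60 min at room temperature. Acceptor and donor bead mix added for 60 min in subdued light, then Alpha signal read.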

[8] = molecular target: DNMT3A2/3L complex (Homo sapiens) (UniProt Q9Y6K1+Q9UJW3); assay: Inhibition of DNMT3A/3L (unknown origin) using IDT-01 sequence 1/IDT-01 sequence 2 as substrate at 100 uM preincubated for 15 mins followed by substrate addition measured after 4 hrs by liquid scintillation counting analysis relative to control; type: protein-complex assay
Procedure, shortened: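 Radioactive methylation assay in modified Tris buffer with IDT-01 Sequence 1 and Sequence 2 as substrates. Enzyme preincubated 15 min at room temperature before substrate added. After 4 h at room temperature, stopped with cold SAM, then transferred to FlashPlate and read by liquid scintillation counting.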

MV4-11 = assay: Cytotoxicity against human MV4-11 cells assessed as inhibition of cell proliferation after 120 hrs by alamar blue assay; type: functional, cell-based
Procedure, shortened: (§1)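 Cells seeded at approximately 2*10^4 per well in 100 µL medium, grown overnight, then exposed for about 120 h to 0–100 µM in DMSO. MCF7 and HCT116 read by MTT: 2 h at 37 °C, crystals dissolved in DMSO, absorbance 490 nm with 630 nm reference. HL60, MV4-11 and DHL4 read by alamarBlue, fluorescence ex 544/em 590 nm. Signals normalized to control wells.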

SUD4 = assay: Cytotoxicity against human SU-DHL4 cells assessed as inhibition of cell proliferation after 120 hrs by alamar blue assay; type: functional, cell-based; procedure, shortened: as §1
MCF7 = assay: cells; details: Homo sapiens, MCF7, 120 h
HL-60 = assay: cells; details: Homo sapiens, HL-60, 120 h
HCT-116 = assay: Cytotoxicity against human HCT116 cells assessed as inhibition of cell proliferation after 120 hrs by MTT assay
[9] = molecular target: Histone-lysine N-methyltransferase, H3 lysine-79 specific (Homo sapiens) (UniProt Q8TEK3); assay: Inhibition of DOT1L (unknown origin) at 100 uM preincubated for 15 mins followed by oligonucleosomes/SAM addition measured after 30 mins by AlphaLISA method relative to control

Histone-lysine N-methyltransferase EZH2 (Homo sapiens), sequence (Q15910 whole entry, looked up): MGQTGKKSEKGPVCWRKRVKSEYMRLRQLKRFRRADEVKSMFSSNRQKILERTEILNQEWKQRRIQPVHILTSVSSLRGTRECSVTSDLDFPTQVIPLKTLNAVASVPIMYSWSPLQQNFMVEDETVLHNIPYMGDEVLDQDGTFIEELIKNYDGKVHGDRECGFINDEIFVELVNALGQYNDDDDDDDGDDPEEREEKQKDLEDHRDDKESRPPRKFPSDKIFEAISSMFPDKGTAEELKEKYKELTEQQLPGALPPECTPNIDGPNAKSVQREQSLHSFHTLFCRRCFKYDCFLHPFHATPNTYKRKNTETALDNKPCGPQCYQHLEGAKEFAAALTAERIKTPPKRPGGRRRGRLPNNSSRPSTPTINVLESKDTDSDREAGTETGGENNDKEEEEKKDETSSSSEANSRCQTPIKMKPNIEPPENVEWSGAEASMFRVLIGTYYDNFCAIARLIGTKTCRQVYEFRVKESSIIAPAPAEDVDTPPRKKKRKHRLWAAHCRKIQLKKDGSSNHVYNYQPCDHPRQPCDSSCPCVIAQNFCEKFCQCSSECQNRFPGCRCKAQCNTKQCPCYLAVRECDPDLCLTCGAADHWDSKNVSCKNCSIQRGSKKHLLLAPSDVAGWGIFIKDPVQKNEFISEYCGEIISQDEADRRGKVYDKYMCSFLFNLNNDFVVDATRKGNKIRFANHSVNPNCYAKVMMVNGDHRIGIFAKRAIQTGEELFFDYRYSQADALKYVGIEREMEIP
DNA (cytosine-5)-methyltransferase 1 (Homo sapiens), sequence (P26358 whole entry): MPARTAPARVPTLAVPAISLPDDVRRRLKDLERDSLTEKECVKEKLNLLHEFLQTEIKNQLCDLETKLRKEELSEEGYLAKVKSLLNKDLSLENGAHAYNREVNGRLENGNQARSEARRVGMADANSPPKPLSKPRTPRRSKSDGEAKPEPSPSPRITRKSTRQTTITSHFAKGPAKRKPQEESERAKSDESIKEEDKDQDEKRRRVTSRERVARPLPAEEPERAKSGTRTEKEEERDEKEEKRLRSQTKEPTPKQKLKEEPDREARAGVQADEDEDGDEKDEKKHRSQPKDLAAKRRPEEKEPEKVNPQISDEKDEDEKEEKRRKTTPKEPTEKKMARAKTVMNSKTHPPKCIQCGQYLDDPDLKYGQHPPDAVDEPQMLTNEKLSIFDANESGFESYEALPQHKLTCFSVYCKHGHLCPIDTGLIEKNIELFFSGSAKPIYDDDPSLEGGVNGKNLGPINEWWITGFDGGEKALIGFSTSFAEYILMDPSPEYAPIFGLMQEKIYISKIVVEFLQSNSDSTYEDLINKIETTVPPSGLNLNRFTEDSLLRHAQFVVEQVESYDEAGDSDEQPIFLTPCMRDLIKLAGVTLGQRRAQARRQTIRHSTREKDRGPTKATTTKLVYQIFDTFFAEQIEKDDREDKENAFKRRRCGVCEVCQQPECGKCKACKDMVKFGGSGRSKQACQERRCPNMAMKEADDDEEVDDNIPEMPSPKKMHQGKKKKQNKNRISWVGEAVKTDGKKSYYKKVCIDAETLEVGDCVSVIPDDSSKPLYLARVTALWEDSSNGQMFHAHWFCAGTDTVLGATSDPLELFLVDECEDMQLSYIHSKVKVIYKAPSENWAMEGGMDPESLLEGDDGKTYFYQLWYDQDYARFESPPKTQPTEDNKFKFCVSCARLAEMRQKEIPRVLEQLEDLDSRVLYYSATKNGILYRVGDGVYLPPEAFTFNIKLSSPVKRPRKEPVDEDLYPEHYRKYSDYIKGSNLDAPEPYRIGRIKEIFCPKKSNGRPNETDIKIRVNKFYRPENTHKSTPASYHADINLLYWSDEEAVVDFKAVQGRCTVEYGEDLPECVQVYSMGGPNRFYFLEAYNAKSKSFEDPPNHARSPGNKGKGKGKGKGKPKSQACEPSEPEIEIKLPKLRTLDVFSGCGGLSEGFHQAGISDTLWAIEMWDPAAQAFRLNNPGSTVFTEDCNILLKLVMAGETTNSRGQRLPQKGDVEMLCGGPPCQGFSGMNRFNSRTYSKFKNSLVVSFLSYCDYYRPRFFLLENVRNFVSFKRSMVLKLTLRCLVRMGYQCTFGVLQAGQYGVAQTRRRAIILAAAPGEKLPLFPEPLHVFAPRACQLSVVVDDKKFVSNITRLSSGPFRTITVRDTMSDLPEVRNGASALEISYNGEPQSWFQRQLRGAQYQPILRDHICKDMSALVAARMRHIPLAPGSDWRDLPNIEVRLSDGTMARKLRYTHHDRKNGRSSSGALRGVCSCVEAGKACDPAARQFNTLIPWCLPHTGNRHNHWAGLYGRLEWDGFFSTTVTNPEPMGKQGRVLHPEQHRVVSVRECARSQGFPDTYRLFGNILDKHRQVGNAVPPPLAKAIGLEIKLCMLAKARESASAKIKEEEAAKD
Histone-lysine N-methyltransferase, H3 lysine-36 specific (Homo sapiens), sequence (Q96L73 whole entry): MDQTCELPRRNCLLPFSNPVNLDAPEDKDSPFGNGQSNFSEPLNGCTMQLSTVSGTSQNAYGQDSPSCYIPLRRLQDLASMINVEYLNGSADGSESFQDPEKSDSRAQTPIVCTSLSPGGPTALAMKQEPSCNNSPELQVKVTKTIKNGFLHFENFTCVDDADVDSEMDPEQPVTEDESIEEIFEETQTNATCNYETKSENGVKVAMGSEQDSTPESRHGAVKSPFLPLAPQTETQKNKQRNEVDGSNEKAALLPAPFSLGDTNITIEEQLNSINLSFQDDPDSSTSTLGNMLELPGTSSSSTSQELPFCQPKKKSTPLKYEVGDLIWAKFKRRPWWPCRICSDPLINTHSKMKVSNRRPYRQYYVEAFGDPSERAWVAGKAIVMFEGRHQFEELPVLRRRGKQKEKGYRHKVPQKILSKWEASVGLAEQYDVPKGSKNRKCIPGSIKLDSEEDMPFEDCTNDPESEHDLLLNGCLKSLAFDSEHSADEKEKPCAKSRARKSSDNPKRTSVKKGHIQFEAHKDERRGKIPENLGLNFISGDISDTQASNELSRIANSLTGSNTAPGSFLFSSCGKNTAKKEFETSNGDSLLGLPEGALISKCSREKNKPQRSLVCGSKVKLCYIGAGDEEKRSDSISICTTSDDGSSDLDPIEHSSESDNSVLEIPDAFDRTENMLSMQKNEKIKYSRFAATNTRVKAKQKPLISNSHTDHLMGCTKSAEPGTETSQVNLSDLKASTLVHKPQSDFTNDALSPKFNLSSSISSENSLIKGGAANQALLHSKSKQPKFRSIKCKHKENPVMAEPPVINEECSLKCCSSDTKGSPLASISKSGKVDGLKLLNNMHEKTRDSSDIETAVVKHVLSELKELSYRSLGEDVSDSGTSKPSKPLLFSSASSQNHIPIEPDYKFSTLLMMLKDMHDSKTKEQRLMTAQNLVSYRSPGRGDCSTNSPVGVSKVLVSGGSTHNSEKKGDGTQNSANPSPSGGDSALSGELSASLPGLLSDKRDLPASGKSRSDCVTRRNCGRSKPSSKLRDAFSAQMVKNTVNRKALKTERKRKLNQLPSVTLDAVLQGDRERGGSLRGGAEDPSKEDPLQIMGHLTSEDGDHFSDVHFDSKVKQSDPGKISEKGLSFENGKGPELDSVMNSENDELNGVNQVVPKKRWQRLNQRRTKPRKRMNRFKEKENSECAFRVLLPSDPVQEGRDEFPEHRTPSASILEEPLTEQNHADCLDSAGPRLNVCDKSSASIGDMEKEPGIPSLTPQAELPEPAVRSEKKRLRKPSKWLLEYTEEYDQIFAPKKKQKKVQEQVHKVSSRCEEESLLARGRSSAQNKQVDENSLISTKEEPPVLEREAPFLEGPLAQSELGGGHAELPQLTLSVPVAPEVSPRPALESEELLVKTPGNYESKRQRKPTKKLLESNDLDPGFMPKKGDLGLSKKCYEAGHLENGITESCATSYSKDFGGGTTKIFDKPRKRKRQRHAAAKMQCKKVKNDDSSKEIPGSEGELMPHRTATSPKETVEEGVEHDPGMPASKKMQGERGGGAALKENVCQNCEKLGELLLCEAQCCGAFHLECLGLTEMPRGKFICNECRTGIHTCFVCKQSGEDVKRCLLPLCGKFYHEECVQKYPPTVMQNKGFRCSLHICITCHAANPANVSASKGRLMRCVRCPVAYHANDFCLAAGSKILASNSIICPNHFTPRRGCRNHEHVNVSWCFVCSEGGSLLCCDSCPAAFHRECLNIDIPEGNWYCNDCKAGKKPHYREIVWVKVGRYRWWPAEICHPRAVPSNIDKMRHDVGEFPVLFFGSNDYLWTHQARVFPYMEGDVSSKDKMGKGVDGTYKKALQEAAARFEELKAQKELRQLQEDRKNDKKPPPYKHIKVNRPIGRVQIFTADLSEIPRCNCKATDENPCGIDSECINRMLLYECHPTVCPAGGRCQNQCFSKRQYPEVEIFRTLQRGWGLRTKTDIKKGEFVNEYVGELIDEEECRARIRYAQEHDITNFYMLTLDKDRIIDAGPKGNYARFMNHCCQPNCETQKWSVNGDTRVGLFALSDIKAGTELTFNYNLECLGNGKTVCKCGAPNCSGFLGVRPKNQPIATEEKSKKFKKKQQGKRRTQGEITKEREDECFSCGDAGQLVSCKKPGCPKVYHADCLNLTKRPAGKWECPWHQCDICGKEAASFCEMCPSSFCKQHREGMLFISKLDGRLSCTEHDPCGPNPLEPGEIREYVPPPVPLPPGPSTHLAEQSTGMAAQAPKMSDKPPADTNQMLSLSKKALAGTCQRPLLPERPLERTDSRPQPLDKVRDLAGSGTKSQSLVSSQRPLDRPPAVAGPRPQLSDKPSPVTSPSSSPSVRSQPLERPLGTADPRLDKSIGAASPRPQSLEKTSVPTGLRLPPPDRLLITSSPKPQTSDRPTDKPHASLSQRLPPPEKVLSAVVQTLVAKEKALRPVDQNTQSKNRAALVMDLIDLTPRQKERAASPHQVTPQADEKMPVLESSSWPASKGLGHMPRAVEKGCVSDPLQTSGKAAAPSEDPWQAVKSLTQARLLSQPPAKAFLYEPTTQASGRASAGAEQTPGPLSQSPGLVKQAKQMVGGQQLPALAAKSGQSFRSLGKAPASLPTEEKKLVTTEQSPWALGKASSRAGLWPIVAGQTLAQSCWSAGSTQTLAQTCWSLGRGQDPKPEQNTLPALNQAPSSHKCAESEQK

| IC50 [1] [µM] | IC50 [2] [µM] | inhibition [3] [%] | inhibition [4] [%] | inhibition [5] [%] | inhibition [6] [%] | inhibition [7] [%] | inhibition [8] [%] | IC50 (MCF7) [µM] | IC50 (HL-60) [µM] | inhibition [9] [%] | Structure (SMILES) | inhibition (MV4-11) | inhibition (SUD4) | inhibition (HCT-116) |
| --- | --- | --- | --- | --- | --- | --- | --- | --- | --- | --- | --- | --- | --- | --- |
| 20 |  |  |  |  |  |  |  |  |  |  | CN1CCC(=C2c3ccccc3C=Cc3ccccc32)CC1 [CYPROHEPTADINE] |  |  |  |
|  | 4.59 | 16.1 | 19.6 | 27.2 | 40.9 | -0.71 | -4.25 | 10.9 | 16.4 | -5.42 | CCOC(=O)c1c(N)sc(C(=O)Nc2cccc([N+](=O)[O-])c2)c1C | Dose-dependent effect | inactive | inactive |
|  | 4.88 | 9.82 | 19.6 | 25.1 | 45.5 | 29.9 |  |  |  |  | COC(=O)c1c(N)sc(C(=O)Nc2cccc([N+](=O)[O-])c2)c1C |  |  |  |
|  | 61.7 |  |  |  |  |  |  |  |  |  | O=C(Nc1cccc([N+](=O)[O-])c1)c1ccc2c(c1)OCO2 |  |  |  |

From ChEMBL document CHEMBL3621043, “Discovery and Optimization of Novel, Selective Histone Methyltransferase SET7 Inhibitors by Pharmacophore- and Docking-Based Virtual Screening” (J Med Chem, 2015)
